In paper PMC3583018 (Synapse (New York, N.Y.), 2010):
“And” between values parts separate entries of the source, which are not always exact repeats. Equal entries are not always repeated. Where two headings read alike, the source gives them in different places.

What was measured:
D3 receptors [1] = molecular target: D3 receptors (Rattus norvegicus, UniProt P19020); assay: Scatchard analysis of autoradiography binding to rat brain sections; parameters: species or system Sprague-Dawley rat
D2 plus D3 receptors [2] = assay type: binding, rhesus monkey; settings: n = 8; for B1 apparent receptor binding density: 4 nM radioligand; for B2 apparent receptor binding density: 10 nM radioligand
Summary of the method: (§1)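 Brains from male rhesus monkey (5 kg, 6 years) and male Sprague-Dawley rats (~500 g, 5 months) were flash frozen, and 20 μm coronal sections were cut. Sections were incubated 30 min with 4 nM tritiated test radioligand or 10 nM [3H]raclopride, ±1 μM S(−)-eticlopride for nonspecific binding. Sections were rinsed five times in ice-cold buffer, then imaged 24 h on a gaseous beta imager and calibrated against tritium standards. Reported as mean ± S.E.M (monkey n = 8, rat n = 30).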

D2 plus D3 receptors [3] = assay type: binding, Sprague-Dawley rat; settings: rat striatum, n = 30
Summary of the method: as §1

D2 receptors [4] = assay: Fractional receptor occupancy from saturation binding isotherm; settings: monkey striatum; for receptors labeled: derived from saturation binding isotherm
Summary of the method: (§2)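 Calculated rather than measured: the fraction of D2 or D3 receptors occupied in monkey striatum comes from B/Bmax = L/(L+Kd). L is 4 nM for the tritiated test radioligand or 10 nM for tritiated raclopride. Kd values are from saturation binding to cloned human D2L/D3 receptors expressed in HEK cells. The test radioligand Kd values were taken from earlier work.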

D3 receptors [5] = assay: as above; settings: monkey striatum; for receptors labeled: derived from saturation binding isotherm
Summary of the method: as §2

D2 receptors [6] = assay: Fractional receptor occupancy from saturation binding isotherm; settings: rat striatum; for receptors labeled: derived from saturation binding isotherm
Summary of the method: (§3)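 Computed occupancy fractions for rat striatum D2 or D3 receptors use the mass-action isotherm B/Bmax = L/(L+Kd). L is 4 nM for the tritiated test radioligand and 10 nM for tritiated raclopride. Kd values come from saturation binding to rat D2L/D3 receptors expressed in Sf9 cell membranes. The test radioligand Kd was taken from earlier work.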

D3 receptors [7] = assay: as above; settings: rat striatum; for receptors labeled: derived from saturation binding isotherm
Summary of the method: as §3

human hD2L receptors = human hD2L receptors (Homo sapiens, UniProt P14416); settings: hD2L in HEK cells, saturation binding, mean ± S.E.M n = 3; ref Xu et al. (2009); cited from earlier work
human hD3 receptors [8] = molecular target: T1, human hD3 receptors (Homo sapiens, UniProt P35462); settings: cited from earlier work
rat rD2L receptors = rat rD2L receptors (Rattus norvegicus, UniProt P61169); settings: rD2L in Sf9 cells, saturation binding, mean ± S.E.M n = 3; ref Xu et al. (2009); cited from earlier work
rat rD3 receptors [9] = molecular target: T2, rat rD3 receptors (Rattus norvegicus, UniProt P19020); settings: cited from earlier work
human hD3 receptors [10] = molecular target: T1, human hD3 receptors; assay: Saturation; settings: hD3 in HEK cells, saturation binding, mean ± S.E.M n = 3
rat rD3 receptors [11] = molecular target: T2, rat rD3 receptors; assay: Saturation; settings: rD3 in Sf9 cells, saturation binding, mean ± S.E.M n = 3
[12] = 4 nM, from Eq. 2 with Kd of Table I
[13] = 10 nM, from Eq. 2 with Kd of Table I

T2 sequence (P19020 whole entry): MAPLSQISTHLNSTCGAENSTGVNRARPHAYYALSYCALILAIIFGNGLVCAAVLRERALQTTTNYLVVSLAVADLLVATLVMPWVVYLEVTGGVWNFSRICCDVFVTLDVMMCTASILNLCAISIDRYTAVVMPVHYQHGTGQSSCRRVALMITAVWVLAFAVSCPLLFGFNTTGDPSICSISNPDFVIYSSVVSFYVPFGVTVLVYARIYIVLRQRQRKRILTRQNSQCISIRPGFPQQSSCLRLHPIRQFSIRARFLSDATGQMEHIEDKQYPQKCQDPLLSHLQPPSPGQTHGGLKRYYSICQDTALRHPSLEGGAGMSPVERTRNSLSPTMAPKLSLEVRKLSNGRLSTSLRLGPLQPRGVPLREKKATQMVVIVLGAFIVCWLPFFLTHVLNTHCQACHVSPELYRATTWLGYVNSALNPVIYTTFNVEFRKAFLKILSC
T1 sequence (P35462 whole entry): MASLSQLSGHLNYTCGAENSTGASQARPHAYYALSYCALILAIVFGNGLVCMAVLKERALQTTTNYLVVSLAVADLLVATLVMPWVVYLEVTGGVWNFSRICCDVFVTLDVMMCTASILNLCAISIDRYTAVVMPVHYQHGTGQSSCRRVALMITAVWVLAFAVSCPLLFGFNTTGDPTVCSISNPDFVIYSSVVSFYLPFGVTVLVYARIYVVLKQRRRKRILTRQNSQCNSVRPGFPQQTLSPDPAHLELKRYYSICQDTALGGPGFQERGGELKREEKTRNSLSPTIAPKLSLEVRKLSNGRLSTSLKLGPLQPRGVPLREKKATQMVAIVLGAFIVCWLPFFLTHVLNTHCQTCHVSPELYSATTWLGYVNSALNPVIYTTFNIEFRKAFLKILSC
Chain of rat rD2L receptors (P61169 whole entry): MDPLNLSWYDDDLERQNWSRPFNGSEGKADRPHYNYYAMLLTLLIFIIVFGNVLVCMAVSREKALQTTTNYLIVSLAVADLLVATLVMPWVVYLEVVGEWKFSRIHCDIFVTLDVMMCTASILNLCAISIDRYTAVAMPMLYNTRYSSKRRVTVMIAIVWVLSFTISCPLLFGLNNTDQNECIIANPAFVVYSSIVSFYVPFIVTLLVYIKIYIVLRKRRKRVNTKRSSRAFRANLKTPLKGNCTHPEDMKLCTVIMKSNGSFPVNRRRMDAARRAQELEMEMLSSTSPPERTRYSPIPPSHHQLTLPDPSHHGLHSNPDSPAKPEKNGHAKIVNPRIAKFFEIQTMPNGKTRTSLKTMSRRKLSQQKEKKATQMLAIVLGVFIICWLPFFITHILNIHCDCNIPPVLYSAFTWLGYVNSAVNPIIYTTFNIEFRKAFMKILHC
Chain of D3 receptors (Rattus norvegicus, UniProt P19020) (P19020 whole entry): as the sequence (P19020 whole entry) above
Chain of human hD2L receptors (P14416 whole entry): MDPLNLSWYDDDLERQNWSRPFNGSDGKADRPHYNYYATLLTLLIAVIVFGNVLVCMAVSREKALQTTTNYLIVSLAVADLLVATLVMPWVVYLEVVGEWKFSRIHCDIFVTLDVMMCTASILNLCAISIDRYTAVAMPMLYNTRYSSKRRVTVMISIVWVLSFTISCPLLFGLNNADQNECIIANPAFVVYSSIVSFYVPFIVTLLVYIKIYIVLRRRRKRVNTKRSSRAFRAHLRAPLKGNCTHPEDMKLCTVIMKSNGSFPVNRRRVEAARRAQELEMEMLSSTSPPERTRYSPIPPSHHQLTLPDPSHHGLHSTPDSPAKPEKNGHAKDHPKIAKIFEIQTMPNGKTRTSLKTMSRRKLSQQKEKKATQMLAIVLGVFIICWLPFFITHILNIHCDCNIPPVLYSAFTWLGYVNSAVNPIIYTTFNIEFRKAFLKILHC

Compound: COc1ccccc1N1CCN(CCCCNC(=O)c2ccc(N(C)C)cc2)CC1 [[^3H]WC-10, 4-(dimethylamino)-N-(4-(4-(2-methoxyphenyl)piperazin-1-yl)butyl)benzamide]
- Kd (D3 receptors [1]): 3.4 nM
- B1 apparent receptor binding density (D2 plus D3 receptors [2]; rhesus anterior caudate): 125 fmol/mg tissue and 125 ± 3 fmol/mg tissue
- B1 apparent receptor binding density (D2 plus D3 receptors [2]; rhesus putamen): 141 fmol/mg tissue and 141 ± 4 fmol/mg tissue
- B1 apparent receptor binding density (D2 plus D3 receptors [3]; 4 nM radioligand): 38 fmol/mg tissue and 38 ± 2 fmol/mg tissue
- receptors labeled (D2 receptors [4]; 4 nM): 5%
- a1, receptor occupancy fraction (D2 receptors [4]; [12]): 0.05
- receptors labeled (D3 receptors [5]; 4 nM): 78%
- b1, receptor occupancy fraction (D3 receptors [5]; [12]): 0.78
- receptors labeled (D2 receptors [6]; 4 nM): 2%
- a1, receptor occupancy fraction (D2 receptors [6]; [12]): 0.02
- receptors labeled (D3 receptors [7]; 4 nM): 50%
- b1, receptor occupancy fraction (D3 receptors [7]; [12]): 0.5
- Kd (human hD2L receptors): 76 ± 4 nM
- Kd (human hD3 receptors [8]; hD3 in HEK cells, saturation binding, mean ± S.E.M n = 3, ref Xu et al. (2009)): 1.2 nM and 1.16 nM
- D2L/D3 (Kd ratio) (human hD3 receptors [8]; human receptors in HEK cells, ref Xu et al. (2009)): 65.5
- fold higher affinity to human HEK D3 than to HEK D2L receptors (human hD3 receptors [8]; ref Xu et al., 2009): 66 fold
- Kd (rat rD2L receptors): 158 ± 8.3 nM
- Kd (rat rD3 receptors [9]; rD3 in Sf9 cells, saturation binding, mean ± S.E.M n = 3, ref Xu et al. (2009)): 3.9 nM and 3.94 nM
- D2L/D3 (Kd ratio) (rat rD3 receptors [9]; rat receptors in Sf9 cells, ref Xu et al. (2009)): 40.1
- fold higher affinity to rat Sf9 rD3 than to rat Sf9 rD2L receptors (rat rD3 receptors [9]; ref Xu et al., 2009): 40 fold
- fold lower affinity to rat Sf9 rD3 than to human HEK D3 receptors (rat rD3 receptors [9]; ref Xu et al., 2009): 3 fold

Compound: CCN1CCC[C@H]1CNC(=O)c1c(O)c(Cl)cc(Cl)c1OC (racemic) [[^3H]raclopride, reference compound]
- Kd (human hD3 receptors [10]): 18 ± 1 nM
- Kd (rat rD3 receptors [11]): 17.1 ± 1.7 nM
- B2 apparent receptor binding density (D2 plus D3 receptors [2]; rhesus caudate): 318 fmol/mg tissue and 318 ± 17 fmol/mg tissue
- B2 apparent receptor binding density (D2 plus D3 receptors [2]; rhesus putamen): 345 fmol/mg tissue and 345 ± 23 fmol/mg tissue
- B2 apparent receptor binding density (D2 plus D3 receptors [3]; 10 nM radioligand): 145 fmol/mg tissue and 145 ± 4 fmol/mg tissue
- receptors labeled (D2 receptors [4]; 10 nM): 86%
- a2, receptor occupancy fraction (D2 receptors [4]; [13]): 0.86
- receptors labeled (D3 receptors [5]; 10 nM): 36%
- b2, receptor occupancy fraction (D3 receptors [5]; [13]): 0.36
- receptors labeled (D2 receptors [6]; 10 nM): 60%
- a2, receptor occupancy fraction (D2 receptors [6]; [13]): 0.6
- receptors labeled (D3 receptors [7]; 10 nM): 37%
- b2, receptor occupancy fraction (D3 receptors [7]; [13]): 0.37
